Experimental findings from ChEMBL document CHEMBL1121495, “Anticandidal activity of pyrimidine-peptide conjugates” (J Med Chem, 1980) are described below.

Molecules are shown by their SMILES.

As a reminder, the Inhibition is the drop in the measured response relative to a control, in per cent.

The test system of this experiment is Candida albicans. The experiment in a line: Compound was evaluated for inhibition of transport of trimethionine in Candida albicans WD 18-4. Also on record: concentration or dose not given beside the values. It counts as functional. In short, it runs like this: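 Initial uptake rate of radiolabeled (Met)3 into C. albicans WD 18-4 cells grown 6-8 h at 37 °C with aeration. Washed cells (1.4 mg dry wt/mL) preincubated 10 min at 37 °C, mixed with reaction mix of 2% glucose, citrate-phosphate buffer pH 3.5 (0.012 M) and (Met)3 6.06 x 10^-5 M. Samples filtered at intervals, washed, scintillation counted. Competitor included at 10-fold molar excess over (Met)3.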
In the case of `O=C(O)CNC(=O)CNC(=O)c1cc(O)nc(O)n1`, the Inhibition was 0%.
As for `CC(C)C[C@H](NC(=O)c1nc(O)nc(O)c1F)C(=O)O`, the figure is 0%.
As for `COC(=O)[C@H](CCSC)NC(=O)[C@H](CCSC)NC(=O)c1cc(O)nc(O)n1`, the figure is 0%; as for `CC(C)CC(NC(=O)C(CC(C)C)NC(=O)c1cc(O)nc(O)n1)C(=O)O` (stereo not given), 67%.
As for `CC(C)C[C@H](NC(=O)[C@H](CC(C)C)NC(=O)c1nc(O)nc(O)c1F)C(=O)O`, the figure is 40%.
